MCL1-BIM inh = inhibitors of human MCL1 binding to BIM-BH3 peptide; Q07820; GST-MCL1 / FITC-Bim-BH3 fluorescence polarization; inhibition, % at 10.9 µM; 320,000 compounds, 0.68% hits; AID 2057;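 active = inhibition above the mean inhibition of all tested compounds plus 3 SD, set per campaign, cut at about 40% in these data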;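 note: 0% = DMSO wells and 100% = unlabeled Bim-BH3 peptide control; higher means more loss of mP so more displacement of Bim peptide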
Target sequence (Q07820 whole entry, looked up): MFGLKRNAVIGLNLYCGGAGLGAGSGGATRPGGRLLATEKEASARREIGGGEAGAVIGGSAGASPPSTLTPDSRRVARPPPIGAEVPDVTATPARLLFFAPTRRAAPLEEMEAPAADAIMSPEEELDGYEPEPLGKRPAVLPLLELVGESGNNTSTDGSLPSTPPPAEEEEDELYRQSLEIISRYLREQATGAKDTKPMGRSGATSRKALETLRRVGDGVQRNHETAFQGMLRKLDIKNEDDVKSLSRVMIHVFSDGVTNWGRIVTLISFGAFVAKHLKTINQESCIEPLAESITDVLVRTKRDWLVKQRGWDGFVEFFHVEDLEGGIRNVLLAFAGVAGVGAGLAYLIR
RBBP9 inh = blocks human serine hydrolase RBBP9; O75884; recombinant RBBP9, FP-Rh probe fluorescence polarization; inhibition, % at 7.94 µM; 220,000 compounds, 0.2% hits; AID 1515;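 active = inhibition above the campaign mean of all tested compounds plus 3 SD, cut at about 14% in these data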;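 note: plate controls were DMSO wells with RBBP9 for no effect and wells lacking RBBP9 protein for full effect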
Target sequence (O75884 whole entry, looked up): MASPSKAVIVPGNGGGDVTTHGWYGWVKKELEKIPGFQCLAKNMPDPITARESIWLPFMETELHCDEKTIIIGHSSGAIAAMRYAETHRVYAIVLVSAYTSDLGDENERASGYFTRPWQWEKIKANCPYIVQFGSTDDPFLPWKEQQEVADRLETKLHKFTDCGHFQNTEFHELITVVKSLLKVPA
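Material: RBBP9 protein. Amount: RBBP9 at 2.5 µM in dispensed solution, before mixing. Schedule: 30 min then 45 min, 25 °C. Medium: Tris buffer pH 8.0, NaCl, Pluronic. Measured by: fluorescence polarization. Measure: percent inhibition from mP, scaled between DMSO and no-protein wells. Replication: one well per compound.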
EBV gp42 block = EBV gp42 inhibition; Fluorescence polarization binding assay, mP read-out; 220,000 compounds, 0.42% hits; Q1HVG2; inhibition, % (tested at 21.74 µM); in the data active = inhibition above about 50%
Bim-Mcl-1 = human Bim-Mcl-1 interaction inhibition; Q07820; Bead-based flow cytometry, Bim peptide-Mcl-1 binding; inhibition, % at 10 µM; 190,000 compounds, 0.1% hits; in the data active = inhibition above about 40%;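 note: 0% = no compound tracer wells and 100% = peptide blocker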
Mcl1-Bid inh = disrupts binding of human Mcl-1 to Bid peptide; inhibition, % at 21.7 µM; TR-FRET Mcl-1/Bid-Dy647 peptide binding, 1536-well; AID 1021; 220,000 compounds, 0.97% hits; Q07820;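 active = compounds that cut the binding signal by more than half at the single screening dose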;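 note: His-tagged Mcl-1 with europium anti-His antibody binding Bid BH3 peptide; 0% = Mcl-1 plus peptide wells and 100% = peptide-only wells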
Mcl1 Noxa PPI = disrupts binding of human Mcl-1 to Noxa peptide; 220,000 compounds, 1.5% hits; AID 1022; TR-FRET Mcl-1/Noxa peptide binding, 2 h; Q07820; inhibition, % at 21.7 µM;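 active = compounds that cut the protein-peptide binding signal by more than 50% relative to plate controls in a single-dose test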;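 note: His-tagged Mcl-1 with rhodamine Noxa BH3 peptide and terbium anti-His antibody; 0% = Mcl-1 plus Noxa peptide wells and 100% = peptide-only wells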
* hit, by the source's call; · = no result given. Sampled rows, rich in hits. Any-hit rate of the full collection: about 2.2%.

SMILES	MCL1-BIM inh	RBBP9 inh	EBV gp42 block	Bim-Mcl-1	Mcl1-Bid inh	Mcl1 Noxa PPI
NS(=O)(=O)c1ccc2c(c1)C1C=CCC1C(C1CC=CCC1)N2 (configuration not stated)	44*	-1	-2	1	-29	22
NC(=O)c1c(NC(=O)CSc2nnc(-c3ccco3)n2-c2ccccc2)sc2c1CCC2	29	0	67*	2	-54	88*
COc1ccc(-c2nc(O)c3cnccn23)cc1	4	-9	-12	1	-57	20
O=C(Cc1ccccc1F)NCC1(N2CCOCC2)CCCCC1	4	-7	0	·	-11	60*
O=C(Nc1ccc(S(=O)(=O)Nc2ncccn2)cc1)c1ccc2ncsc2c1	-1	6	-11	·	90*	60*
Cc1ccc(C(=O)NNC(=O)c2ccc3ncccc3c2)cc1	·	2	6	50*	-9	-4
COc1ccc(Br)c2oc(S)cc(=O)c12	17	-1	-23	-6	-7	64*
C#CCOCCOCCOCCNc1nc(N2CCN(C(=O)[C@H](Cc3cc4ccccc4[nH]3)n3cc([C@@H](N)C(C)CC)nn3)CC2)nc(N2CCN(C(=O)[C@H](Cc3cc4ccccc4[nH]3)n3cc([C@@H](N)Cc4ccc(O)cc4)nn3)CC2)n1 (some centres not stated)	-1	-11	-9	0	85*	61*
COc1ccc(N(CC(=O)NCc2ccc(C)cc2)S(=O)(=O)c2c(C)noc2C)cc1	10	·	·	·	·	·
CCc1nnc(NC(=O)c2cc(-c3ccc(C)o3)nc3ccccc23)s1	13	·	·	·	·	·
CCC1(CC)NC(=O)N(CC(=O)Nc2sc3c(c2C(N)=O)CCC3)C1=O	17	-7	48	0	-17	73*
CCOc1cc(/C=N/NC(=O)C(=O)NCCCOC(C)C)cc(Br)c1O	8	-7	-11	-1	-51	56*
Cc1ccc(C(=O)OC(C(=O)O)C(OC(=O)c2ccc(C)cc2)C(=O)O)cc1 (configuration not stated)	-6	·	·	·	·	·
Cc1ccc(N(C(=O)c2csnn2)C(C(=O)NCc2ccccc2)c2ccccn2)cc1 (configuration not stated)	-4	·	·	·	·	·
CCN(CC)c1ccc(/C=N/NC(=O)Cc2nnc(NC(=O)Nc3ccccc3)s2)cc1	-7	-8	-66	-12	-67	73*
COc1cnn(Cc2ccccc2)c(=O)c1SCc1ccccc1	5	-5	-7	-2	-47	-143
O=C(Nc1ccc2sccc2c1)c1ccc(Cl)s1	4	1	4	-2	82*	7
COc1ccc(C2Nc3ccccc3NC3=C2C(=O)CC(C)(C)C3)cc1 (configuration not stated)	5	·	·	·	·	·
COc1cc2c(cc1NC(=S)NC(=O)/C=C/c1ccc(OC)c(OC)c1)oc1ccccc12	·	4	18	1	62*	47
CC(=O)c1ccc(OCC(=O)NC(=O)NC2CCCCC2)cc1	-1	·	·	·	·	·
CCCCCn1nc(-c2ccccc2)c2nc3ccccc3nc21	22	-9	161*	4	-43	-23
Cc1ccc(-c2nc(N/N=C/c3cccnc3)c3ccccc3n2)cc1	1	-3	-6	-1	1	24
COc1ccc(NC(=O)c2ccccc2N(Cc2ccccc2)S(C)(=O)=O)cc1	-11	0	-5	0	-52	83*
Cc1nc(COC(=O)c2cc(O)c3ccccc3c2O)cs1	·	10	-1	0	94*	104*
CCC1CN(C(=O)N2CCC(C(=O)NCCc3ccccc3OC)CC2)c2ccccc2O1 (configuration not stated)	5	·	·	·	·	·
SMILES	MCL1-BIM inh	RBBP9 inh	EBV gp42 block	Bim-Mcl-1	Mcl1-Bid inh	Mcl1 Noxa PPI
COc1cccc(N2CCN(C(=O)NC3CCCCC3)CC2)c1	0	4	-11	-1	94*	11
c1ccc2[nH]c(-c3ccncc3)nc2c1	10	-1	-6	1	-47	5
COc1ccc2nc(NC(=O)c3ccccc3C(=O)O)sc2c1	-5	·	·	·	·	·
O=C(Cc1csc(N2CCOCC2)n1)N/N=C/c1ccc(O)c(O)c1O	·	-2	-4	2	-40	85*
O=C(CSc1ncnc2c1cnn2-c1ccccc1)NC1CCS(=O)(=O)C1 (configuration not stated)	-8	·	·	·	·	·
O=C(NCCC1CCCCN1S(=O)(=O)c1ccc(F)cc1)C(=O)Nc1ccccc1 (configuration not stated)	9	·	·	·	·	·
COc1ccc(Cl)cc1C(=O)NNC(=O)CSc1nnnn1C	20	-8	-20	0	-58	-7
CC(OC(=O)c1ccc(-n2cnnn2)cc1)C(=O)Nc1ccc(F)c(F)c1F (configuration not stated)	-7	·	·	·	·	·
O=c1[nH]c(-c2ccccc2Cl)nc2c1sc(=S)n2-c1ccccc1	·	-4	-7	1	89*	44
COc1cc(/C=C(/C#N)c2nc3ccccc3[nH]2)ccc1OCC(=O)Nc1ccccc1C	9	-7	8	-3	67*	-12
CCN1CCCC1CNc1ncnc2c1[nH]c1ccc(Cl)cc12 (configuration not stated)	3	1	-14	-2	6	73*
Clc1ccc2c(NNc3ccccc3Cl)ccnc2c1	-2	0	-8	-3	-10	12
O=c1oc2ccc3ccccc3c2cc1-c1nnc(-c2ccccc2)o1	3	-2	-14	0	20	38
O=C(CSc1nc2scc(-c3ccco3)c2c(=O)n1-c1ccccc1)N1CCOCC1	-1	6	-10	0	-5	30
CCN(c1ccc(OC)cc1)S(=O)(=O)c1ccc(-c2ccc(=O)[nH]n2)o1	0	·	·	·	·	·
CC(=O)c1cccc(NC(=O)C2CCN(C(=O)c3ccc([N+](=O)[O-])cc3)CC2)c1	2	-11	-17	-2	73*	9
COc1ccc(CNC(=O)Cc2cccs2)cc1	2	·	·	·	·	·
NC(=O)c1nn(CC(=O)Nc2ccc3c(c2)OCO3)cc1[N+](=O)[O-]	-18	-8	8	-2	-8	74*
CC(NC(=O)c1noc2c1CCCC2)c1ccccc1 (configuration not stated)	1	-2	-22	0	-7	-7
CC(=O)Nc1ccc(C(=O)NC(CC(=O)O)c2ccc(Cl)cc2)cc1 (configuration not stated)	-4	-10	4	0	10	-3
CC1SC(C)C(=O)N(CC(=O)Nc2ccc3c(c2)OCO3)C1=O (configuration not stated)	4	-3	-3	-2	-19	34
CCCCn1c(N)c(N(Cc2ccccc2OC)C(=O)C(C)C)c(=O)[nH]c1=O	-2	·	·	·	·	·
CCCCC1=CC2=C(c3ccco3)C(=O)C(C)(OC(=O)c3ccc(OC)cc3)C(=O)C2=CN1c1ccc(OC)cc1 (configuration not stated)	32	·	-9	·	-107	20

Screening results (PubChem BioAssay)
